Source: EPA's CvTdb concentration-time database

Key:
[1] = test system: Hamster; experiment: concentration in plasma after dosing; conditions: dosed: 2,4-Dichlorophenoxyacetic acid, 2.0 mg/kg, oral, Male, Syrian Golden
Summary of the method: (§1)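 Concentration-versus-time or amount-versus-time points were compiled from published in vivo toxicokinetic studies and from two structured collections. The studies were found by PubMed searching, classifier screening and manual review. Points were mostly digitised from plot screenshots with WebPlotDigitizer, otherwise copied from tables, and kept in the reported units. Dose, route, subject details and medium were curated by hand from each paper, and sampling and analytical methods follow each source and were often unreported.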

[2] = test system: Rat; experiment: concentration in plasma after dosing; conditions: dosed: 2-Hydroxy-4-methoxybenzophenone, 100 mg/kg, oral, Male, F344
[3] = test system: Mouse; experiment: concentration in plasma after dosing; conditions: 2 h; dosed: 2-Hydroxy-4-methoxybenzophenone; 500 mg/kg; oral; Female; B6C3F1
[4] = test system: Mouse; experiment: concentration in plasma after dosing; conditions: 10 min; dosed: 2-Hydroxy-4-methoxybenzophenone; 250 mg/kg; oral; Male; B6C3F1
[5] = test system: human; experiment: amount in urine after dosing (umol)
Summary of the method: as §1

[6] = test system: Rat; experiment: concentration in liver after dosing; conditions: 12 h; dosed: Perfluorohexane-1-sulphonic acid – potassium salt; 16 mg/kg; oral; Female; Harlan Sprague Dawley
[7] = test system: Rat; experiment: concentration in brain after dosing; conditions: 192 h; dosed: Perfluorohexane-1-sulphonic acid – potassium salt; 16 mg/kg; oral; Female; F344
[8] = test system: Rat; experiment: concentration in plasma after dosing; conditions: 1.5 h; dosed: Primidone; 80 mg/kg; oral; Male; F344
[9] = test system: Rat; experiment: concentration in plasma after dosing; conditions: 12 h; dosed: alpha-Thujone; 25 mg/kg; oral; Male; Harlan Sprague Dawley
[10] = test system: Rat; experiment: concentration in brain after dosing; conditions: 12 h; dosed: alpha-Thujone; 50 mg/kg; oral; Male; Harlan Sprague Dawley
[11] = test system: Rat; experiment: concentration in brain after dosing; conditions: 3 h; dosed: alpha-Thujone; 25 mg/kg; oral; Female; Harlan Sprague Dawley
[12] = test system: Rat; experiment: concentration in brain after dosing; conditions: 3 h; dosed: alpha-Thujone; 50 mg/kg; oral; Male; Harlan Sprague Dawley
[13] = test system: Rat; experiment: concentration in brain after dosing; conditions: 6 h; dosed: alpha-Thujone; 25 mg/kg; oral; Male; Harlan Sprague Dawley
[14] = test system: human; experiment: concentration in blood after dosing; negative times count back from the end of exposure; conditions: dosed: trichloroethylene, 100 ppm, inhalation, duration: 4 hr, person
Summary of the method: as §1

[15] = test system: human; experiment: concentration in blood after dosing; conditions: dosed: trichloroethylene, 100 ppm, inhalation, duration: 6 hr, male
Summary of the method: as §1

O=C(O)COc1ccc(Cl)cc1Cl [2,4-Dichlorophenoxyacetic acid]
[1]
Conditions | concentration in plasma [µg/mL]
2.5 h | 0.2
5 min | 2.77
10 min | 10.3

O=C(c1ccccc1)c1ccc(O)cc1O [2,4-Dihydroxybenzophenone]
[2]
Conditions | concentration in plasma [µg/mL]
0.5 h | 0.16
5 h | 0.04

Conditions | concentration in plasma [µg/mL]
[3] | 0.104
[4] | 0.415

CC(C)(O)CO [2-methyl-1,2-propanediol]
amount in urine, [5], inhalation, duration: 4 hr
Conditions | dosed: ethyl tert-butyl ether | dosed: methyl tert-butyl ether
0 h, 4.5 ppm | 0.545 | 1.1
0.1089 h, 38.7 ppm | – | 7.53
0.1579 h, 40.6 ppm | 3.98 | –
5.975 h, 4.5 ppm | 2.4 | –
6 h, 40.6 ppm | 14.9 | –
6.195 h, 38.7 ppm | – | 37
6.261 h, 4.5 ppm | – | 3.42
11.95 h, 38.7 ppm | – | 45.2
12 h, 40.6 ppm | 24.1 | –
12.1 h, 4.5 ppm | – | 4.96
12.15 h, 4.5 ppm | 2.89 | –
18 h, 40.6 ppm | 19.9 | –
18.07 h, 4.5 ppm | 3.11 | –
18.16 h, 4.5 ppm | – | 2.54
18.22 h, 38.7 ppm | – | 35.6
23.96 h, 38.7 ppm | – | 26
24 h, 4.5 ppm | – | 3.2
24 h, 40.6 ppm | 12.5 | –
24.03 h, 4.5 ppm | 2.35 | –
29.89 h, 40.6 ppm | 7.97 | –
30.14 h, 38.7 ppm | – | 28.1
30.16 h, 4.5 ppm | – | 2.54
30.2 h, 4.5 ppm | 1.53 | –
35.98 h, 38.7 ppm | – | 17.1
36 h, 4.5 ppm | – | 1.32
36.11 h, 40.6 ppm | 7.37 | –
36.16 h, 4.5 ppm | 1.04 | –
42.11 h, 40.6 ppm | 4.98 | –
42.12 h, 4.5 ppm | 0.655 | –
42.15 h, 38.7 ppm | – | 8.9
42.16 h, 4.5 ppm | – | 0.662
48 h, 38.7 ppm | – | 5.48
48.11 h, 40.6 ppm | 3.19 | –
48.3 h, 4.5 ppm | 0.6 | –
54.05 h, 40.6 ppm | 2.39 | –
54.07 h, 38.7 ppm | – | 4.79
60.03 h, 38.7 ppm | – | 3.42
60.16 h, 40.6 ppm | 2.19 | –
66.09 h, 38.7 ppm | – | 3.42
66.11 h, 40.6 ppm | 1.59 | –
71.95 h, 38.7 ppm | – | 1.37
72.05 h, 40.6 ppm | 1.59 | –

amount in urine, [5], dosed: methyl tert-butyl ether, oral
Conditions | 5 mg | 15 mg
0 h | 0.0411 | –
5.848 h | – | 2.13
6.268 h | 0.795 | –
12.12 h | 1.23 | 3.38
17.99 h | – | 2.7
18.39 h | 1.15 | –
24.17 h | – | 1.82
24.44 h | 0.658 | –
30.03 h | – | 1.82
30.29 h | 0.616 | –
36.11 h | – | 1.02
36.35 h | 0.384 | –
41.98 h | – | 0.46
42.2 h | 0.233 | –
48.05 h | – | 0.462
48.26 h | 0.123 | –
53.91 h | – | 0.224
54.42 h | 0.123 | –
59.78 h | – | 0.146
60.27 h | 0.0411 | –
65.95 h | – | 0.0276

O=S(=O)([O-])C(F)(F)C(F)(F)C(F)(F)C(F)(F)C(F)(F)C(F)(F)F.[K+] [Perfluorohexane-1-sulphonic acid – potassium salt]
Conditions | concentration in brain [ng/g] | concentration in liver [ng/g]
[6] | – | 29700
[7] | 929 | –

CCC1(c2ccccc2)C(=O)NCNC1=O [Primidone]
Conditions | concentration in plasma [µg/mL]
[8] | 35

CC(C)[C@]12CC(=O)[C@H](C)[C@H]1C2 [alpha-Thujone]
Conditions | concentration in brain [ng/g] | concentration in plasma [µg/mL]
[9] | – | 0.0113
[10] | 107 | –
[11] | 919 | –
[12] | 652 | –
[13] | 117 | –

OCC(Cl)(Cl)Cl [trichloroethanol (free)]
[14]
Conditions | concentration in blood [µg/mL]
0.2798 h | 3.06
0.518 h | 2.98
1.034 h | 2.89
2.025 h | 2.71
4.029 h | 2.29
5.972 h | 2.03
7.955 h | 1.69
9.937 h | 1.48
11.96 h | 1.27
13.96 h | 1.07
15.94 h | 1.01
17.94 h | 0.738

[14], during exposure
Conditions | concentration in blood [µg/mL]
-58 s | 2.86
-3.486 h | 0.22
-3.013 h | 0.632
-2.028 h | 1.48
-0.9832 h | 2.28

OCC(Cl)(Cl)Cl [trichloroethanol]
[15]
Conditions | concentration in blood [µg/mL]
0 h | 4.78
18 h | 1.17
24 h | 3.43
42 h | 2.78
48 h | 6.47
66 h | 5.22
72 h | 10.8
90 h | 7.86
